These results are taken from ChEMBL document CHEMBL4396972, “Glycyrrhizic acid derivatives as Dengue virus inhibitors” (Bioorg Med Chem Lett, 2019).

Structures are written as SMILES. Activity calls are given as the source filed them. The rule behind the calls is not given here. Bounds are passed on as bounds.

For data set [1], the system named is dengue virus type 2. As to the kind of experiment: Antiviral activity against DENV2 16681 infected in African green monkey Vero E6 cells assessed as reduction in virus induced cytopathic effect at 10 uM measured after 96 hrs by reverse phase contrast microscopy. The settings on record: Vero C1008. The format is functional, organism-based. The method, boiled down:
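Vero E6 cells in supporting DMEM infected with DENV2 strain 16681 (MOI 0.01), then treated immediately with compound at 10 μM. After 96 h incubation, cytopathic effect photographed by reverse phase-contrast microscopy and scored semi-quantitatively (−, +, ++, +++) against infected controls.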
In general terms: Cytopathic effects are the visible damage that an infection or toxin causes in cultured cells.

For a further data set, the system named is Vero C1008. Nature of the data set: Cytotoxicity against African green monkey Vero E6 cells assessed as reduction in survival rate measured after 48 hrs by MTT assay. The settings on record: chlorocebus sabaeus, vero c1008, 48 h. It is filed as cell-based. The method, boiled down: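 MTT viability test on Vero E6 cells in DMEM over a range of compound concentrations. CC50 calculated from survival of treated cells relative to mock cells.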
In general terms: Formazan colour is commonly taken as a measure of viable cells.

The subject of data set [2] is dengue virus type 2. As to the kind of experiment: Antiviral activity against DENV2 16681 infected in African green monkey Vero E6 cells assessed as inhibitory rate of NS4B positive cells measured after 96 hrs incubation by DAPI staining based immunofluorescence method. It is filed as functional, organism-based. Conditions: for IC50: Dengue virus, 16681, Vero C1008, 96 h; for inhibition: Vero C1008. The method, boiled down:
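Vero E6 cells in DMEM, infected with DENV2 strain 16681 at MOI 0.01 and treated with compound (0, 0.1, 1, 10 μM; single 10 μM for screening). After 96 h, immunofluorescence with anti-NS4B antibody and DAPI nuclear counterstain. Infectivity = NS4B-positive cells / DAPI-stained cells. Inhibitory rate = (1 − NS4B-positive % treated / NS4B-positive % mock-treated infected) × 100. IC50 derived from NS4B-positive percentages across concentrations.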

A short description of data set [3]: Therapeutic index, ratio of CC50 for African green monkey Vero E6 cells to IC50 for DENV2 16681 infected in African green monkey Vero E6 cells. It is filed as toxicity, Vero C1008. Conditions: read-out: Ratio CC50/IC50. The method, boiled down: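 TI = CC50/IC50. CC50 comes from the Vero E6 MTT survival test. IC50 comes from the NS4B-positive cell fraction by immunofluorescence in DENV2 16681-infected Vero E6 cells (MOI 0.01, 96 h, 0–10 μM).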

For data set [4], the system named is dengue virus type 2. As to the kind of experiment: Antiviral activity against DENV2 16681 infected in African green monkey Vero E6 cells assessed as inhibitory rate of NS4B positive cells at 10 uM measured after 96 hrs incubation by DAPI staining based immunofluorescence method. The format is functional. Conditions: Dengue virus, 16681, Vero C1008, 96 h. The method, boiled down:
(§1)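 Vero E6 cells in DMEM infected with DENV2 strain 16681 at MOI 0.01, treated at once with compound (0, 0.1, 1, 10 μM), 96 h. Immunofluorescence with anti-NS4B antibody and DAPI counterstain. Infectivity taken as NS4B-positive cells over DAPI-stained total cells. Inhibitory rate = (1 − NS4B-positive % treated infected / NS4B-positive % mock-treated infected) × 100.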

Data set [5] relates to dengue virus type 2. Nature of the data set: Antiviral activity against DENV2 16681 infected in African green monkey Vero E6 cells assessed as inhibitory rate of NS4B positive cells at 1 uM measured after 96 hrs incubation by DAPI staining based immunofluorescence method. The settings on record: Dengue virus, 16681, Vero C1008, 96 h. The format is functional. The method, boiled down: as §1

The test system of data set [6] is dengue virus type 2. Nature of the data set: Antiviral activity against DENV2 16681 infected in human A549 cells assessed as reduction in virus induced cytopathic effect at 0.1 to 10 uM measured after 120 hrs post infection by light microscopy. The format is functional, organism-based.
In data set [7] the test system is dengue virus type 2. Nature of the data set: Antiviral activity against DENV2 16681 infected in African green monkey Vero E6 cells assessed as reduction in virus induced cytopathic effect measured after 96 hrs by reverse phase contrast microscopy. Conditions: Vero C1008. It is filed as functional, organism-based. The method, boiled down:
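Vero E6 cells in DMEM infected with DENV2 16681 at MOI 0.01, compound added immediately (screen at 10 μM, then 0, 0.1, 1, 10 μM). Photographed 96 h post infection by phase-contrast microscopy. CPE reduction scored qualitatively (−, +, ++, +++).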

Data set [8] has as its system dengue virus type 2. Nature of the data set: Antiviral activity against DENV2 16681 infected in human A549 cells assessed as inhibitory rate of NS4B positive cells at 0.1 to 10 uM measured after 120 hrs post infection by DAPI staining based immunofluorescence method. The format is functional, organism-based.

For orientation: inhibition means how much of the control response was suppressed. One may read the CC50 as the concentration at which the toxic effect on the cells reaches its halfway point. Broadly, the IC50 is the concentration needed to halve the response being measured.

Consider `CC[C@H](C)[C@H](NC(=O)[C@H]1O[C@@H](O[C@H]2[C@@H](O[C@H]3CC[C@]4(C)[C@H]5C(=O)C=C6[C@@H]7C[C@@](C)(C(=O)N[C@H](C(=O)O)[C@@H](C)CC)CC[C@]7(C)CC[C@@]6(C)[C@]5(C)CC[C@H]4C3(C)C)O[C@H](C(=O)N[C@H](C(=O)O)[C@@H](C)CC)[C@@H](O)[C@@H]2O)[C@H](O)[C@@H](O)[C@@H]1O)C(=O)O`, for which the inhibition result with dengue virus type 2 [1], in the data set with dengue virus type 2 [6] and in the data set with dengue virus type 2 [8] was “Active” each time. For the same compound, the CC50 in the data set on Vero C1008 is > 100 µM. In addition, the IC50 in the data set with dengue virus type 2 [2] turned out to be 1.3 µM. For the same compound, the inhibition result in the data set on dengue virus type 2 [2] and in the data set on dengue virus type 2 [7] was “Dose-dependent effect” each time. Besides, in data set [3], the selectivity ratio was > 76.3. In the data set with dengue virus type 2 [4], the inhibition at 10 µM is 95.7%. Besides, the inhibition at 1 µM in the data set on dengue virus type 2 [5] came out at 20.2%.
With `CC1(C)[C@@H](O[C@H]2O[C@H](C(=O)N[C@@H](Cc3ccc(O)cc3)C(=O)O)[C@@H](O)[C@H](O)[C@H]2O[C@@H]2O[C@H](C(=O)N[C@@H](Cc3ccc(O)cc3)C(=O)O)[C@@H](O)[C@H](O)[C@H]2O)CC[C@]2(C)[C@H]3C(=O)C=C4[C@@H]5C[C@@](C)(C(=O)N[C@@H](Cc6ccc(O)cc6)C(=O)O)CC[C@]5(C)CC[C@@]4(C)[C@]3(C)CC[C@@H]12`, the inhibition result in the data set with dengue virus type 2 [1] was “Active”. The CC50 with Vero C1008 was > 100 µM. Also, in the data set with dengue virus type 2 [2], the IC50 came to 2.2 µM and the inhibition result was “Dose-dependent effect”. For the same compound, the selectivity ratio in data set [3] is > 46.5. Besides, the inhibition at 10 µM in the data set with dengue virus type 2 [4] stood at 68.5%. For the same compound, the inhibition result in the data set with dengue virus type 2 [7] was “Dose-dependent effect”.
As to `COC(=O)[C@H](CCSC)NC(=O)[C@H]1O[C@@H](O[C@H]2[C@@H](O[C@H]3CC[C@]4(C)[C@H]5C(=O)C=C6[C@@H]7C[C@@](C)(C(=O)N[C@@H](CCSC)C(=O)OC)CC[C@]7(C)CC[C@@]6(C)[C@]5(C)CC[C@H]4C3(C)C)O[C@H](C(=O)N[C@@H](CCSC)C(=O)OC)[C@@H](O)[C@@H]2O)[C@H](O)[C@@H](O)[C@@H]1O`, in the data set with dengue virus type 2 [1], the inhibition result was “Active”. The CC50 in the data set with Vero C1008 was > 100 µM. In the data set on dengue virus type 2 [2], the IC50 turned out to be 4.5 µM and the inhibition result was “Dose-dependent effect”. In data set [3], the selectivity ratio is > 22.2. Moreover, the inhibition at 10 µM in the data set with dengue virus type 2 [4] was 66.3%. In addition, the inhibition entry in the data set with dengue virus type 2 [7] is “Dose-dependent effect”.
